Measured values published in publication PMC8273112 (ACS Infectious Diseases, 2021).
Structures can show the parent of a compound that is named as a salt. Where two headings read alike, the source gives them in different places. One block for each molecule: values may come before it.

Tests used:
[1] = system: Plasmodium falciparum strain D6; test: SYBR Green growth inhibition assay, P. falciparum D6; format: cell-based; conditions: read-out: IC50 D6
[2] = system: Plasmodium falciparum strain Dd2; test: SYBR Green growth inhibition assay, P. falciparum Dd2; format: cell-based
[3] = system: P. falciparum A6 (SB1-A6); test: SYBR Green growth inhibition assay, P. falciparum A6; format: cell-based, Plasmodium falciparum; conditions: read-out: IC50 A6, 72 h
Method in brief: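 Asynchronous parasites grown in human erythrocytes in RPMI-1640 with HEPES, hypoxanthine and Albumax II under 5% O2/5% CO2/90% N2 at 37 °C. Test compound in 2-fold serial dilution from 20 μM, run in quadruplicate, at 2% hematocrit and 0.2% starting parasitemia for 72 h. SYBR Green I lysis dye added for ≥1 h in the dark. Fluorescence read at 497/520 nm, normalized to untreated wells and plotted against log concentration.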

[4] = system: P. falciparum strain Tm90–C2B; test: SYBR Green growth inhibition assay, P. falciparum Tm90-C2B; format: cell-based, Plasmodium falciparum; conditions: read-out: IC50 Tm90–C2B
Method in brief: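 Human erythrocytes (≤28 days old), 2% hematocrit, asynchronous culture at 0.2% initial parasitemia, in RPMI-1640 with HEPES, hypoxanthine, glucose, glutamine and Albumax II. 2-fold serial dilution starting at 20 μM, quadruplicate. Incubated 72 h at 37 °C under 5% O2/5% CO2/90% N2. SYBR Green I dye-detergent added for at least 1 h in the dark; fluorescence read at 497/520 nm, normalized to untreated wells, plotted against log concentration.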

[5] = system: HepG2 cells; test: HepG2 cytotoxicity assay; format: cell-based, human; conditions: read-out: IC50 cytotoxicity, 24 h drug, 24 h recovery
[6] = system: Plasmodium yoelii; test: Modified 4-day Peters test, murine malaria; format: in vivo, Plasmodium yoelii in mice; conditions: for P. yoelii ED90 / P. yoelii ED50: oral gavage days 1–4, parasitemia day 5, mice; for P. yoelii NRD (nonrecrudescence dose, cure dose): oral gavage up to 25 mg/kg/day, no parasites at day 30
[7] = Murine microsomal stability; format: in vitro ADME; conditions: mouse, pooled murine liver microsomes; for CLint scaled at 1 μM: pH 7.4; for half-life at 1 μM: pH 7.4, murine microsomal stability, t1/2, 1 μM, 0.5 mg/mL protein, 37 °C, 1 h, NADPH
[8] = P. falciparum pan-sensitive strain D6, 72 h, average of two to four determinations
[9] = read-out: IC50 Dd2, multidrug-resistant P. falciparum strain Dd2, 72 h
[10] = in-house derived mutant line resistant to respiratory antagonists
[11] = multidrug-resistant clinical isolate also resistant to atovaquone, 72 h
[12] = Plasmodium falciparum, D6, 72 h
[13] = Plasmodium falciparum, DD2, 72 h, read-out: IC50 Dd2
[14] = Plasmodium falciparum, TM90, 72 h
[15] = Plasmodium falciparum, DD2, 48 h, read-out: IC50 Dd2, 48 h
[16] = Plasmodium falciparum, DD2, 72 h, read-out: IC50 Dd2, 72 h
[17] = Plasmodium falciparum, DD2, 96 h, read-out: IC50 Dd2, 96 h

Molecule: 2,2′-Bis[(4-carbonamidophenyl)methylene]carbonimidic Dihydrazide Hydrochloride [Compound 30]
IC50 [1, 8]: 527 nM
IC50 [2, 9]: 405 nM
IC50 [3, 10]: 516 nM
IC50 [4, 11]: 727 nM
IC50 [5]: 42000 nM

Molecule: Cl.N#Cc1cc(/C=N/NC(=N)N/N=C/c2ccc(F)c(C#N)c2)ccc1F [Compound 1, 2,2′-Bis[(3-cyano-4-fluorophenyl)methylene]carbonimidic Dihydrazide Hydrochloride]
IC50 [1, 12]: 4 nM
IC50 [2, 13]: 12 nM
IC50 ([3]; Plasmodium falciparum): 14 nM
IC50 [4, 14]: 16 nM
P. yoelii ED90 [6]: 0.28 mg/kg/day
CLint scaled at 1 μM [7]: 29.3 mL/min/kg
half-life at 1 μM [7]: > 150 min

Molecule: N=C(N/N=C/c1ccccc1F)N/N=C/c1ccccc1F [Compound 2, 2,2′-Bis[(2-fluorophenyl)methylene]carbonimidic Dihydrazide Hydrochloride]
IC50 [1, 12]: 2870 nM
IC50 [2, 13]: 4590 nM
IC50 ([3]; Plasmodium falciparum): 1890 nM
IC50 [4, 14]: > 5000 nM

Molecule: N=C(N/N=C/c1cccc(F)c1)N/N=C/c1cccc(F)c1 [Compound 3, 2,2′-Bis[(3-fluorophenyl)methylene]carbonimidic Dihydrazide Hydrochloride]
IC50 [1, 12]: 767 nM
IC50 [2, 13]: > 5000 nM
IC50 ([3]; Plasmodium falciparum): 426 nM
IC50 [4, 14]: > 5000 nM

Molecule: N=C(N/N=C/c1ccc(F)cc1)N/N=C/c1ccc(F)cc1 [Compound 4, 2,2′-Bis[(4-fluorophenyl)methylene]carbonimidic Dihydrazide Hydrochloride]
IC50 [1, 12]: 1020 nM
IC50 [2, 13]: 3790 nM
IC50 ([3]; Plasmodium falciparum): 369 nM
IC50 [4, 14]: 4900 nM

Molecule: N=C(N/N=C/c1ccccc1Cl)N/N=C/c1ccccc1Cl [Compound 5, 2,2′-Bis[(2-chlorophenyl)methylene]carbonimidic Dihydrazide Hydrochloride]
IC50 [1, 12]: 334 nM
IC50 [2, 13]: 961 nM
IC50 ([3]; Plasmodium falciparum): 348 nM
IC50 [4, 14]: 1220 nM

Molecule: N=C(N/N=C/c1cccc(Cl)c1)N/N=C/c1cccc(Cl)c1 [Compound 6, 2,2′-Bis[(3-chlorophenyl)methylene]carbonimidic Dihydrazide Hydrochloride]
IC50 [1, 12]: 202 nM
IC50 [2, 13]: 567 nM
IC50 ([3]; Plasmodium falciparum): 237 nM
IC50 [4, 14]: 664 nM

Molecule: N=C(N/N=C/c1ccccc1Br)N/N=C/c1ccccc1Br [Compound 7, 2,2′-Bis[(2-bromophenyl)methylene]carbonimidic Dihydrazide Hydrochloride]
IC50 [1, 12]: 280 nM
IC50 [2, 13]: 715 nM
IC50 ([3]; Plasmodium falciparum): 876 nM
IC50 [4, 14]: 974 nM

Molecule: N=C(N/N=C/c1cccc(Br)c1)N/N=C/c1cccc(Br)c1 [Compound 8, 2,2′-Bis[(3-bromophenyl)methylene]carbonimidic Dihydrazide Hydrochloride]
IC50 [1, 12]: 572 nM
IC50 [2, 13]: 1520 nM
IC50 ([3]; Plasmodium falciparum): 502 nM
IC50 [4, 14]: 1840 nM

Molecule: N=C(N/N=C/c1ccc(Br)cc1)N/N=C/c1ccc(Br)cc1 [Compound 9, 2,2′-Bis[(4-bromophenyl)methylene]carbonimidic Dihydrazide Hydrochloride]
IC50 [1, 12]: 277 nM
IC50 [2, 13]: 876 nM
IC50 ([3]; Plasmodium falciparum): 269 nM
IC50 [4, 14]: 899 nM

Molecule: Cc1ccc(/C=N/NC(=N)N/N=C/c2ccc(C)cc2)cc1 [Compound 10, 2,2′-Bis[(4-methylphenyl)methylene]carbonimidic Dihydrazide Hydrochloride]
IC50 [1, 12]: 905 nM
IC50 [2, 13]: 2430 nM
IC50 ([3]; Plasmodium falciparum): > 5000 nM
IC50 [4, 14]: 2530 nM

Molecule: COc1ccc(/C=N/NC(=N)N/N=C/c2ccc(OC)cc2)cc1 [Compound 11, 2,2′-Bis[(4-methoxyphenyl)methylene]carbonimidic Dihydrazide Hydrochloride]
IC50 [1, 12]: 263 nM
IC50 [2, 13]: 1600 nM
IC50 ([3]; Plasmodium falciparum): 289 nM
IC50 [4, 14]: > 5000 nM

Molecule: N=C(N/N=C/c1ccc(C(F)(F)F)cc1)N/N=C/c1ccc(C(F)(F)F)cc1 [Compound 12, 2,2′-Bis[(4-trifluoromethylphenyl)methylene]carbonimidic Dihydrazide Hydrochloride]
IC50 [1, 12]: 614 nM
IC50 [2, 13]: 1540 nM
IC50 ([3]; Plasmodium falciparum): 567 nM
IC50 [4, 14]: 2740 nM

Molecule: N=C(N/N=C/c1ccccc1OC(F)(F)F)N/N=C/c1ccccc1OC(F)(F)F [Compound 14, 2,2′-Bis[(2-trifluoromethoxyphenyl)methylene]carbonimidic Dihydrazide Hydrochloride]
IC50 [1, 12]: 1080 nM
IC50 [2, 13]: 2330 nM
IC50 ([3]; Plasmodium falciparum): 391 nM
IC50 [4, 14]: > 5000 nM

Molecule: N=C(N/N=C/c1cccc(OC(F)(F)F)c1)N/N=C/c1cccc(OC(F)(F)F)c1 [Compound 15, 2,2′-Bis[(3-trifluoromethoxyphenyl)methylene]carbonimidic Dihydrazide Hydrochloride]
IC50 [1, 12]: 670 nM
IC50 [2, 13]: 1570 nM
IC50 ([3]; Plasmodium falciparum): 689 nM
IC50 [4, 14]: 2990 nM

Molecule: Cl.N=C(N/N=C/c1ccc(OC(F)(F)F)cc1)N/N=C/c1ccc(OC(F)(F)F)cc1 [Compound 16, 2,2′-Bis[(4-trifluoromethoxyphenyl)methylene]carbonimidic Dihydrazide Hydrochloride]
IC50 [1, 12]: 39 nM
IC50 [2, 15]: 410 nM
IC50 [2, 13]: 83 nM
IC50 [2, 16]: 195 nM
IC50 [2, 17]: 192 nM
IC50 ([3]; Plasmodium falciparum): 52 nM
IC50 [4, 14]: 114 nM
P. yoelii ED50 [6]: 1.2 mg/kg/day
P. yoelii ED90 [6]: 3.7 mg/kg/day
P. yoelii NRD (nonrecrudescence dose, cure dose) [6]: 12.5 mg/kg/day
CLint scaled at 1 μM [7]: 31.7 mL/min/kg
half-life at 1 μM [7]: > 150 min

Molecule: N=C(N/N=C/c1ccc(OC(F)F)cc1)N/N=C/c1ccc(OC(F)F)cc1 [Compound 18, 2,2′-Bis[(4-difluoromethoxyphenyl)methylene]carbonimidic Dihydrazide Hydrochloride]
IC50 [1, 12]: 71 nM
IC50 [2, 13]: 191 nM
IC50 ([3]; Plasmodium falciparum): 87 nM
IC50 [4, 14]: 193 nM

Molecule: N#Cc1ccccc1/C=N/NC(=N)N/N=C/c1ccccc1C#N [Compound 20, 2,2′-Bis[(2-cyanophenyl)methylene]carbonimidic Dihydrazide Hydrochloride]
IC50 [1, 12]: 1020 nM
IC50 [2, 13]: 2100 nM
IC50 ([3]; Plasmodium falciparum): 969 nM
IC50 [4, 14]: 1990 nM

Molecule: Cl.N#Cc1cccc(/C=N/NC(=N)N/N=C/c2cccc(C#N)c2)c1 [Compound 21, 2,2′-Bis[(3-cyanophenyl)methylene]carbonimidic Dihydrazide Hydrochloride]
IC50 [1, 12]: 7 nM
IC50 [2, 15]: 31 nM
IC50 [2, 13]: 20 nM
IC50 [2, 16]: 21 nM
IC50 [2, 17]: 22 nM
IC50 ([3]; Plasmodium falciparum): 24 nM
IC50 [4, 14]: 31 nM
P. yoelii ED50 [6]: 7.1 mg/kg/day
P. yoelii ED90 [6]: 9.4 mg/kg/day
P. yoelii NRD (nonrecrudescence dose, cure dose) [6]: >25 mg/kg/day
CLint scaled at 1 μM [7]: 93.8 mL/min/kg
half-life at 1 μM [7]: 58.2 min

Molecule: N=C(N/N=C/c1ccccc1)N/N=C/c1ccccc1 [Compound 24, 2,2′-Bis(phenylmethylene)carbonimidic Dihydrazide Hydrochloride]
IC50 [1, 12]: 705 nM
IC50 [2, 13]: 4300 nM
IC50 ([3]; Plasmodium falciparum): 581 nM
IC50 [4, 14]: > 5000 nM

Molecule: N=C(NN=Cc1ccc(O)cc1)NN=Cc1ccc(O)cc1 [Compound 25, 2,2′-Bis[(4-phenol)methylene]carbonimidic Dihydrazide Hydrochloride]
IC50 [1, 8]: 143 nM
IC50 [2, 9]: 240 nM
IC50 [3, 10]: 278 nM
IC50 [4, 11]: 286 nM
IC50 [5]: 39000 nM

Molecule: N=C(NN=Cc1ccc(-c2ccccc2)cc1)NN=Cc1ccc(-c2ccccc2)cc1 [Compound 26, 2,2′-Bis[(4-diphenyl)methylene]carbonimidic Dihydrazide Hydrochloride]
IC50 [1, 8]: 15 nM
IC50 [2, 9]: 87 nM
IC50 [3, 10]: 33 nM
IC50 [4, 11]: 71 nM
IC50 [5]: > 200000 nM

Molecule: CN(C)c1ccc(/C=N/NC(=N)N/N=C/c2ccc(N(C)C)cc2)cc1 [Compound 28, 2,2′-Bis[(4-dimethylaminophenyl)methylene]carbonimidic Dihydrazide Hydrochloride]
IC50 [1, 12]: 118 nM
IC50 [2, 13]: 264 nM
IC50 ([3]; Plasmodium falciparum): 122 nM
IC50 [4, 14]: 213 nM

Molecule: N=C(N/N=C/c1ccc(N2CCOCC2)cc1)N/N=C/c1ccc(N2CCOCC2)cc1 [Compound 33, 2,2′-Bis[(4-morpholinophenyl)methylene]carbonimidic Dihydrazide Hydrochloride]
IC50 [1, 12]: 131 nM
IC50 [2, 13]: 329 nM
IC50 ([3]; Plasmodium falciparum): 116 nM
IC50 [4, 14]: 295 nM

Molecule: N=C(N/N=C/c1ccccc1)N/N=C/c1ccccc1F [Compound 38, 2-(Phenylmethylene)-2′-[(2-Fluorophenyl)methylene]carbonimidic Dihydrazide Hydrochloride]
IC50 [1, 12]: 1030 nM
IC50 [2, 13]: 2200 nM
IC50 ([3]; Plasmodium falciparum): 833 nM
IC50 [4, 14]: > 5000 nM

half-life at 1 μM [7]: 14.5 min
Molecule: O=C(c1ccc(F)cc1)C1CCN(CCn2c(=O)[nH]c3ccccc3c2=O)CC1 [ketanserin, reference compound]
